beta cell repl – induces beta-cell replication in MIN6 cells | AID 2380 | MIN6 cells proliferation, ATPlite luminescence, 48 h; cells starved in 0.2% serum; 100% = growth in 10% serum | hit rate 0.29% among 330,000 | proliferation, % at 10 µM;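 active = compounds whose signal lies at least 3.5 SD above the mean of all wells on their plate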;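 also: 0% = DMSO-treated cells in low-serum medium and 100% = 10% serum control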
proKLK7 act – activators of human kallikrein-7 zymogen; P49862; purified proKLK7, EDANS-DABCYL substrate fluorescence; 100% is mature enzyme control, 0% vehicle; activation, % at 7 µM; hit rate 0.9% among 370,000; AID 652039;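 active = activation above the mean of all tested compounds plus 3 SD, computed per campaign excluding outliers beyond control limits, cut at about 13% in these data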
Target sequence (P49862 whole entry, looked up): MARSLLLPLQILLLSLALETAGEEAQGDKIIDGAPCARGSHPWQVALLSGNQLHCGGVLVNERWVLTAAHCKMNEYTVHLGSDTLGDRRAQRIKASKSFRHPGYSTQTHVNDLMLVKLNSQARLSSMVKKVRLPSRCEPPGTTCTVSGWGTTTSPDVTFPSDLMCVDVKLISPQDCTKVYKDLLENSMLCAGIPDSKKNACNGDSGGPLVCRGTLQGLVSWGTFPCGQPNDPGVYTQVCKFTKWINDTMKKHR
Rce1 inhib – inhibitors of yeast Ras-converting enzyme; Q03530; yeast membranes, quenched prenylated peptide cleavage fluorescence; calls only; hit rate 0.27% among 290,000; AID 2563;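 active = fall in fluorescence gain of 50% or more versus controls, with final raw signal at or below 3038400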;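 also: plate controls were neutral control wells for no effect and wells lacking membranes for full effect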
Target sequence (Q03530 whole entry, looked up): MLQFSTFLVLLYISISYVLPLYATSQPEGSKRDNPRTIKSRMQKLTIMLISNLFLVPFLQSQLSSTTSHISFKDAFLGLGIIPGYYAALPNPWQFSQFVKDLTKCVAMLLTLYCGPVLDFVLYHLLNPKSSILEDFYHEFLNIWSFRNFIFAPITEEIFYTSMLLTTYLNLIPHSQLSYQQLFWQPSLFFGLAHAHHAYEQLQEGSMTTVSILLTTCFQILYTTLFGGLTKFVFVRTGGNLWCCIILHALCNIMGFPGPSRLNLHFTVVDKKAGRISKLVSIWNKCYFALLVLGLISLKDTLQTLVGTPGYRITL
V-ATPase pH – regulators of yeast V-ATPase proton transport | S. cerevisiae, pHLuorin cytosolic pH fluorescence | response, % at 10 µM | hit rate 0.37% among 350,000 | AID 504577; in the data active = response mostly above about 7.3%, no sharp cut-off; inactive = mostly below about 5.4%; also: actives read high
T cell HTS – T cell immune modulators affecting CD8 T cell-vesicle binding. 2C CD8+ T cell-vesicle binding, flow cytometry; stronger effect = lower value. response (vesicle binding), % at 7 µM. hit rate 0.068% among 330,000. AID 2052;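 active = response, share of CD8 T cells binding vesicles, and their 90th percentile fluorescence all below set limits, cut at about 80% in these data, passing the limit was not always enough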;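 also: values below 100% mean blocked vesicle binding to the CD8+ T cells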
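Incubation: binding step 1.5 h, 37 °C, antibody labelling 20 min, ice; system: murine 2C transgenic CD8+ T lymphocytes; technique: cytometric PE anti-B7-1 and Alexa647 anti-CD8 signals after 1% paraformaldehyde fixation; also added: QL9-charged Drosophila Ld/ICAM-1/B7-1 vesicles; control set: naked versus QL9-loaded vesicles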
Yeast superoxide – yeast age-related superoxide inhibition as caloric restriction mimetic. S. cerevisiae aged cells, superoxide DHE fluorescence; stronger effect = lower value. superoxide response (% of plate mean), % at 10 µM. hit rate 0.18% among 330,000;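 active = superoxide response under a set limit, about three screen SD below normal, cut at about 65% in these data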;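 also: yeast aged for seven days with compound at 30 °C before DHE staining; 100% = average MFI of all compound-treated wells on the plate with controls excluded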
* marks the source's active call; other numbers are inactive results; i = inactive; . = no result given; + = active, no number. Hits are enriched below; roughly 1.9% of the tested compounds scored in any of these assays.

SMILES	beta cell repl	proKLK7 act	Rce1 inhib	V-ATPase pH	T cell HTS	Yeast superoxide
O=C(NCc1ccc(F)c(F)c1)C1CCC(CNS(=O)(=O)c2cccc3cccnc23)CC1 (configuration not stated)	.	0	.	.	.	.
Cc1cc(=O)cc(C)n1-c1ccc(O)cc1	1	0	i	-2	182	89
Cc1cccc(N(C(=O)c2snc(C(N)=O)c2N)C(C(=O)NCC2CCCO2)c2ccc(N(C)C)cc2)c1C (configuration not stated)	-2	0	i	3	0.0*	95
Nc1nc2n[nH]nc2c(=O)[nH]1	-4	0	+	1	275	83
O=[N+]([O-])c1ccccc1S(=O)(=O)NCCSCc1ccco1	1	0	.	2	261	106
CC[C@]12c3[nH]c4cc(-c5ccco5)ccc4c3CCN1C(=O)[C@@H](CC(=O)NC(C)(C)C)C[C@@H]2C(=O)N1CCN(C(=O)c2ccco2)CC1	.	116*	.	1	.	106
CC(C)(C)NC(=O)Cn1nc(C(F)(F)F)c2c1CCCC2	-1	0	i	1	395	112
CCCCn1c(=O)c(-c2ccccc2)c(O)c2ccccc21	-2	1	+	-4	212	104
Cc1ccc2c(C(=O)CN3CC(C)CC(C)C3)c(C)[nH]c2c1 (configuration not stated)	5	1	i	6	328	86
CCOC(=O)c1[nH]c2ccc(OC)cc2c1NC(=O)CN1CCC2(CC1)OCCO2	-2	10	+	-5	179	102
CC(=O)OC[C@]12CC[C@H]3[C@@](C)(CC[C@H]4C(C)(C)CCC[C@]34C)[C@@H]1C[C@@H](C1=CC(=O)O[C@@H]1OC(C)=O)O2	-6	.	.	.	0.0*	114
O=C(CN(Cc1cccs1)C(=O)CNS(=O)(=O)c1ccc(Cl)cc1)NCC1CCCO1 (configuration not stated)	3	0	i	-4	273	74
Cc1ccc2c(c1)sc[n+]2Cc1ccccc1	-6	1	+	-9	366	83
Cc1ccc(-c2csc3nc4c5ccccc5c(NCCCN5CCOCC5)nn4c(=O)c23)cc1	-6	.	i	.	265	110
Cc1ccc(-n2c(SCC(=O)Nc3ccc(OCc4ccccc4)cc3)nnc2-c2ccccc2)cc1	.	1	.	.	.	.
C=CCN1[C@@H](C)[C@@H](c2ccccc2)Oc2c(Cl)cccc2S1(=O)=O	.	1	.	.	.	.
COc1cccc(/C=C2\CC3(OC(=O)C(C)(C)C)CCCN2C3)c1 (configuration not stated)	.	0	.	.	.	.
COc1cc2c(cc1OC)C(C)N(C(=O)CCNC(=O)c1ccccc1)CC2 (configuration not stated)	-3	1	+	5	502	131
CCN1CCN(c2ccc(S(=O)(=O)N3CCCCC3)cc2NC(=O)c2cccc(C)c2[N+](=O)[O-])CC1	-5	-1	i	10	49*	87
CCN1CCN(c2nnc(-c3ccccc3)c3ccccc23)CC1	3	0	i	5	326	103
COc1ccc(-n2ccn(CC(=O)Nc3ccccc3OC)c(=O)c2=O)cc1	-2	0	i	2	474	105
O=C1CCN(Cc2ccccc2)CCN1[C@H](CSc1ccccc1)Cc1ccccc1	-7	0	+	2	i	95
COC(=O)CSC1=NS(=O)(=O)c2ccccc21	-1	.	i	11*	225	85
CCOc1ccccc1Nc1nnc(C)c(=O)[nH]1	7	0	i	15*	562	99
Cc1cc(C)n2cc(CSc3nncn3C)nc2n1	-2	2	+	1	479	97
SMILES	beta cell repl	proKLK7 act	Rce1 inhib	V-ATPase pH	T cell HTS	Yeast superoxide
CC1(C)N=C(c2cccc(F)c2)C(=O)N1	-4	.	i	20*	466	95
CCOC(=O)C1=CCN(S(=O)(=O)c2cccc(Cl)c2)C1c1ccc(Br)cc1 (configuration not stated)	.	-1	.	.	.	.
CC(C)N1CCCCC(NC(=O)c2cccc(C(F)(F)F)c2)C1=O (configuration not stated)	.	-1	.	.	.	.
Cc1ccc(CN2C(=O)[C@H]3Cc4c([nH]c5ccccc45)C(C)(C)N3C2=O)cc1	-8	2	i	-2	643	99
O=C(Nc1ccccc1)C1CCCCC1	-3	0	i	7	411	92
COc1ccc2[nH]c(C(=O)NCCCn3ccnc3)cc2c1	-1	.	+	3	184	95
O=C(O)c1ccccc1NS(=O)(=O)c1cccc(C(F)(F)F)c1	-3	0	i	18*	512	113
Cc1ccc(S(=O)(=O)N2CCCC(C(=O)Nc3c(C)n(C)n(-c4ccccc4)c3=O)C2)cc1C (configuration not stated)	.	0	.	.	.	.
Cc1ccc(C(=O)Nn2cnnc2)cc1	0	1	i	0	906	106
Nc1c(C(=O)Nc2cccc(C(=O)O)c2)sc2nc3c(cc12)CCCC3	-4	-1	+	4	305	94
COc1cccc(C(C(=O)NC2CCCCC2)N(C(=O)CNC(=O)c2ccco2)c2cccnc2)c1 (configuration not stated)	-2	0	i	-6	208	95
COc1ccc(C(=O)Nc2ccccc2C(N)=O)cc1	-4	0	.	1	396	81
CCCC[C@@H]1CNC(=S)N1CCc1cccc2ccccc12	-9	0	+	2	224	107
CCOC(=O)N1CCC(NC(=O)c2oc3c(C)c(C)ccc3c2C)CC1	3	-1	i	-3	268	103
O=C(COc1ncnc2cc([N+](=O)[O-])ccc12)NCCc1ccc(Cl)cc1	-3	0	i	-2	192	99
O=C(COc1ccc2ccc(=O)oc2c1)NCCc1c[nH]c2ccc(F)cc12	-5	3	+	3	353	123
O=C(NC1CCCCC1)C(c1ccccc1F)n1c(=O)c(-c2cc3ccccc3[nH]2)nc2ccccc21 (configuration not stated)	.	-92	.	.	.	.
Cc1ccc(CNc2ccc(N3CCOCC3)cc2)cc1	-1	-1	.	11*	188	94
c1ccc(CNc2nc(N3CCN(Cc4ccccc4)CC3)nc3ccccc23)cc1	-4	-1	+	0	175	90
CCOC(=O)[C@@H]1[C@H]2COc3ccc(Br)cc3[C@@H]2N2C(=O)N(c3cccc(Cl)c3)C(=O)[C@]12C	-6	0	+	-1	524	102
Cn1ncc(S(=O)(=O)Cc2ccccc2)c(Cl)c1=O	-4	0	i	19*	729	97
Cc1cc(C)n(-c2nc3ccccc3c(=O)n2OCC(=O)N(C)C)n1	-2	0	+	-1	166	101
COc1ccc(NC(=O)CC2CC3CCC2C3)cc1S(=O)(=O)N1CCOCC1 (configuration not stated)	-4	0	.	2	405	97
Cc1nc(Cl)c(C(=O)NC(=O)NCc2ccccc2)c(C)c1Cl	-2	0	i	-1	0.0*	88
COc1ccc(-c2cc3ccc(OCc4nn[nH]n4)cc3oc2=O)cc1OC	-1	-25	+	3	306	99

Screens: PubChem, several laboratories
